Data as given in ChEMBL document CHEMBL1151695, “Design, synthesis and preliminary pharmacological evaluation of new analogues of DM232 (unifiram) and DM235 (sunifiram) as cognition modulators” (Bioorg Med Chem, 2008).
Calls of active or inactive are those of the source. No cut-off for these calls is given here.

How the values were obtained:
Mus musculus [1] = experiment: Effect on passive avoidance in mouse assessed as latency time to enter dark room in retention session at 10 mg/kg, ip treated 20 mins before training session; format: functional; conditions: route intraperitoneal
How it was run: (§1)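 Same step-through passive avoidance without scopolamine. Punishment is a 40 cm fall into 10 °C water on entering the dark room. Mice not entering within 60 s at training were excluded. Compound given ip at 1:10 dilution steps, 20 min before training, in saline or saline/DMSO 4:1. Controls received an extra saline injection right after training. Latency to enter the dark room recorded at training and at next-day retention.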

Mus musculus [2] = experiment: Effect on passive avoidance in mouse assessed as latency time to enter dark room in training session at 10 mg/kg, ip treated 20 mins before training session; format: functional; conditions: route intraperitoneal; how it was run: as §1
Mus musculus [3] = organism: Mus musculus; experiment: Effect on passive avoidance in mouse treated 20 mins before training session; format: functional; conditions: read-out: MED; how it was run: as §1
Mus musculus [4] = experiment: Antiamnesic activity in scopolamine-induced mouse assessed as latency time to enter dark room in retention session at 1.0 mg/kg, ip treated 20 mins before training session by passive avoidance test; format: functional; conditions: route intraperitoneal
How it was run: (§2)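 Step-through passive avoidance in mice: lit and dark compartments joined by a guillotine door. Entering the dark side drops the mouse 40 cm into 10 °C water, a non-painful punishment. Mice not entering within 60 s at training were excluded. Compound given ip at 1:10 dilution steps […], 20 min before training. Vehicle was saline or saline/DMSO 4:1. Scopolamine 1.5 mg/kg ip immediately after punishment. Retention tested next day. MED is the lowest dose reversing amnesia.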

Mus musculus [5] = experiment: Antiamnesic activity in scopolamine-induced mouse assessed as latency time to enter dark room in training session at 1.0 mg/kg, ip treated 20 mins before training session by passive avoidance test; format: functional; conditions: route intraperitoneal; how it was run: as §2
Mus musculus [6] = experiment: Antiamnesic activity in ip dosed mouse assessed as reversal of scopolamine-induced memory loss treated 20 mins before training session by passive avoidance test; format: functional; conditions: read-out: MED; how it was run: as §2
Mus musculus [7] = organism: Mus musculus; experiment: Toxicity in mouse assessed as motor coordination after 45 mins by rotarod test; format: organism-based; conditions: in vivo, 0.75 h
How it was run: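 Rota-rod: rod 30 cm long, 15 cm above the base, split into five sections, rotating at 16 rpm. Falls counted over 30 s. Mice with fewer than 3 or more than 6 falls in the pretest were rejected. Performance measured at pretest and 15, 30 and 45 min after test start. Compared with saline-treated mice.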

Mus musculus [8] = organism: Mus musculus; experiment: Toxicity in mouse assessed as spontaneous motility and inspection activity after 5 mins by hole board test; format: organism-based; conditions: in vivo
How it was run: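 Hole-board: 40 cm square plane with 16 holes of 3 cm, arranged 4×4. Each mouse placed centrally and free to move for […]. Photocells counted locomotion (spontaneous motility) and hole exploration, both as counts in 5 min. Compared with saline-treated mice.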

Mus musculus [9] = experiment: Effect on passive avoidance in mouse assessed as latency time to enter dark room in retention session at 0.1 mg/kg, ip treated 20 mins before training session; format: functional; conditions: route intraperitoneal; how it was run: as §1
Mus musculus [10] = experiment: Effect on passive avoidance in mouse assessed as latency time to enter dark room in training session at 0.1 mg/kg, ip treated 20 mins before training session; format: functional; conditions: route intraperitoneal; how it was run: as §1
Mus musculus [11] = experiment: Antiamnesic activity in mouse assessed as reversal of scopolamine-induced memory loss at 10 mg/kg, ip treated 20 mins before training session by passive avoidance test; format: functional, organism-based; parameters: dose 10 mg/kg; how it was run: as §2
Mus musculus [12] = experiment: Antiamnesic activity in scopolamine-induced mouse assessed as latency time to enter dark room in retention session at 0.01 mg/kg, ip treated 20 mins before training session by passive avoidance test; format: functional; conditions: route intraperitoneal; how it was run: as §2
Mus musculus [13] = experiment: Antiamnesic activity in scopolamine-induced mouse assessed as latency time to enter dark room in training session at 0.01 mg/kg, ip treated 20 mins before training session by passive avoidance test; format: functional; conditions: route intraperitoneal; how it was run: as §2
Mus musculus [14] = experiment: Effect on passive avoidance in mouse assessed as latency time to enter dark room in training session at 1.0 mg/kg, ip treated 20 mins before training session; format: functional; conditions: route intraperitoneal; how it was run: as §1
Mus musculus [15] = experiment: Effect on passive avoidance in mouse assessed as latency time to enter dark room in retention session at 1.0 mg/kg, ip treated 20 mins before training session; format: functional; conditions: route intraperitoneal; how it was run: as §1
Mus musculus [16] = experiment: Antiamnesic activity in scopolamine-induced mouse assessed as latency time to enter dark room in retention session at 10 mg/kg, ip treated 20 mins before training session by passive avoidance test; format: functional; conditions: route intraperitoneal; how it was run: as §2
Mus musculus [17] = experiment: Antiamnesic activity in scopolamine-induced mouse assessed as latency time to enter dark room in training session at 10 mg/kg, ip treated 20 mins before training session by passive avoidance test; format: functional; conditions: route intraperitoneal; how it was run: as §2
Mus musculus [18] = experiment: Antiamnesic activity in scopolamine-induced mouse assessed as latency time to enter dark room in retention session at 0.1 mg/kg, ip treated 20 mins before training session by passive avoidance test; format: functional; conditions: route intraperitoneal; how it was run: as §2
Mus musculus [19] = experiment: Antiamnesic activity in scopolamine-induced mouse assessed as latency time to enter dark room in training session at 0.1 mg/kg, ip treated 20 mins before training session by passive avoidance test; format: functional; conditions: route intraperitoneal; how it was run: as §2
Mus musculus [20] = experiment: Effect on passive avoidance in mouse assessed as latency time to enter dark room in retention session at 0.01 mg/kg, ip treated 20 mins before training session; format: functional; conditions: route intraperitoneal; how it was run: as §1
Mus musculus [21] = experiment: Effect on passive avoidance in mouse assessed as latency time to enter dark room in training session at 0.01 mg/kg, ip treated 20 mins before training session; format: functional; conditions: route intraperitoneal; how it was run: as §1

| Compound | minimal effective dose (Mus musculus [3]) | minimal effective dose (Mus musculus [6]) | Activity (Mus musculus [7]) | Activity (Mus musculus [8]) | Activity (Mus musculus [11]) | further results |
| --- | --- | --- | --- | --- | --- | --- |
| CC(C)S(=O)(=O)Nc1ccc(NS(=O)(=O)c2ccc(F)cc2)cc1 | 10 mg/kg | 1 mg/kg | Non-toxic | Non-toxic | – | Activity (Mus musculus [1]): 125.2 s; Activity (Mus musculus [2]): 21.1 s; Activity (Mus musculus [4]): 76.3 s; Activity (Mus musculus [5]): 19.1 s |
| CCC(=O)N[C@H]1CC[C@H](NS(=O)(=O)c2ccc(F)cc2)CC1 | 0.1 mg/kg | 1 mg/kg | Non-toxic | Non-toxic | – | Activity (Mus musculus [9]): 56.3 s; Activity (Mus musculus [10]): 16.9 s; Activity (Mus musculus [4]): 16.4 s; Activity (Mus musculus [5]): 17.5 s |
| CCC(=O)Nc1ccc(NS(=O)(=O)c2ccc(F)cc2)cc1 | – | – | Non-toxic | Non-toxic | inactive | – |
| CC(C)S(=O)(=O)N1CCN2C(=O)c3ccccc3C2C1 (stereo not given) | – | 1 mg/kg | Non-toxic | Non-toxic | – | Activity (Mus musculus [4]): 85.5 s; Activity (Mus musculus [5]): 16.3 s |
| CC(C)S(=O)(=O)N(C)c1ccc(N(C)C(=O)c2ccccc2)cc1 | 1 mg/kg | 0.01 mg/kg | Non-toxic | Non-toxic | – | Activity (Mus musculus [12]): 91.8 s; Activity (Mus musculus [13]): 20.7 s; Activity (Mus musculus [14]): 19.6 s; Activity (Mus musculus [15]): 123.6 s |
| CCC(=O)N[C@H]1CC[C@H](NC(=O)CC)CC1 | – | – | Non-toxic | Non-toxic | inactive | – |
| CCC(=O)Nc1ccc(NS(=O)(=O)C(C)C)cc1 | – | – | Non-toxic | Non-toxic | inactive | – |
| CC(C)S(=O)(=O)Nc1ccc(NC(=O)c2ccccc2)cc1 | 1 mg/kg | 10 mg/kg | Non-toxic | Non-toxic | – | Activity (Mus musculus [16]): 88.1 s; Activity (Mus musculus [17]): 16.8 s; Activity (Mus musculus [14]): 22.1 s; Activity (Mus musculus [15]): 116.7 s |
| CC(=O)N1CCN(C(=O)c2ccccc2)CC1 | – | 10 mg/kg | Non-toxic | Non-toxic | – | Activity (Mus musculus [16]): 119 s; Activity (Mus musculus [17]): 11.3 s |
| CC(C)S(=O)(=O)N1CCN2C(=O)CCC2C1 (stereo not given) | 10 mg/kg | – | Non-toxic | Non-toxic | – | Activity (Mus musculus [1]): 61.5 s; Activity (Mus musculus [2]): 13.6 s |
| CCC(=O)N1CCN2C(=O)c3ccccc3C2C1 (stereo not given) | – | – | Non-toxic | Non-toxic | inactive | – |
| CC(=O)Nc1ccc(NC(=O)c2ccccc2)cc1 | – | – | Non-toxic | Non-toxic | inactive | – |
| O=C(N[C@H]1CC[C@H](NS(=O)(=O)c2ccc(F)cc2)CC1)c1ccccc1 | – | – | Non-toxic | Non-toxic | inactive | – |
| O=C1c2ccccc2C2CN(S(=O)(=O)c3ccc(F)cc3)CCN12 (stereo not given) | – | 0.1 mg/kg | Non-toxic | Non-toxic | – | Activity (Mus musculus [18]): 74.5 s; Activity (Mus musculus [19]): 15.6 s |
| CC(=O)Nc1ccc(NS(=O)(=O)C(C)C)cc1 | – | – | Non-toxic | Non-toxic | inactive | – |
| CCC(=O)N[C@H]1CC[C@@H](NS(=O)(=O)c2ccc(F)cc2)CC1 | 10 mg/kg | 0.1 mg/kg | Non-toxic | Non-toxic | – | Activity (Mus musculus [1]): 162.9 s; Activity (Mus musculus [2]): 25.3 s; Activity (Mus musculus [18]): 89.1 s; Activity (Mus musculus [19]): 16.8 s |
| O=C(Nc1ccc(NS(=O)(=O)c2ccc(F)cc2)cc1)c1ccccc1 | – | – | Non-toxic | Non-toxic | inactive | – |
| CC(=O)N[C@H]1CC[C@H](NS(=O)(=O)c2ccc(F)cc2)CC1 | 0.01 mg/kg | 10 mg/kg | Non-toxic | Non-toxic | – | Activity (Mus musculus [20]): 52.8 s; Activity (Mus musculus [21]): 19.2 s; Activity (Mus musculus [16]): 26.3 s; Activity (Mus musculus [17]): 17 s |
| CC(C)S(=O)(=O)N[C@H]1CC[C@H](NC(=O)c2ccccc2)CC1 | – | – | Non-toxic | Non-toxic | inactive | – |
| CCC(=O)N[C@H]1CC[C@@H](NC(=O)CC)CC1 | 10 mg/kg | 1 mg/kg | Non-toxic | Non-toxic | – | Activity (Mus musculus [1]): 165.2 s; Activity (Mus musculus [2]): 34.8 s; Activity (Mus musculus [4]): 106.2 s; Activity (Mus musculus [5]): 17.8 s |
| CC(C)S(=O)(=O)N(C)c1ccc(N(C)S(=O)(=O)c2ccc(F)cc2)cc1 | 1 mg/kg | 0.01 mg/kg | Non-toxic | Non-toxic | – | Activity (Mus musculus [12]): 70.5 s; Activity (Mus musculus [13]): 18.8 s; Activity (Mus musculus [14]): 30 s; Activity (Mus musculus [15]): 158.6 s |
| CCC(=O)N[C@H]1CC[C@H](NC(=O)c2ccccc2)CC1 | – | – | Non-toxic | Non-toxic | inactive | – |
| CC(=O)NC1CCN(S(=O)(=O)c2ccc(F)cc2)CC1 [SAPUNIFIRAM] | 0.1 mg/kg | 0.01 mg/kg | Non-toxic | Non-toxic | – | Activity (Mus musculus [9]): 126.8 s; Activity (Mus musculus [10]): 19.1 s; Activity (Mus musculus [12]): 90.6 s; Activity (Mus musculus [13]): 14.5 s |
| CC(C)S(=O)(=O)Nc1ccc(N(C)S(=O)(=O)c2ccc(F)cc2)cc1 | 1 mg/kg | 0.1 mg/kg | Non-toxic | Non-toxic | – | Activity (Mus musculus [18]): 103.6 s; Activity (Mus musculus [19]): 20.2 s; Activity (Mus musculus [14]): 26.2 s; Activity (Mus musculus [15]): 149.8 s |
| CC(=O)N[C@H]1CC[C@@H](NS(=O)(=O)c2ccc(F)cc2)CC1 | 10 mg/kg | 1 mg/kg | Non-toxic | Non-toxic | – | Activity (Mus musculus [1]): 156.6 s; Activity (Mus musculus [2]): 32 s; Activity (Mus musculus [4]): 104.5 s; Activity (Mus musculus [5]): 19.1 s |
| CC(C)S(=O)(=O)Nc1ccc(N(C)C(=O)c2ccccc2)cc1 | 0.1 mg/kg | 0.1 mg/kg | Non-toxic | Non-toxic | – | Activity (Mus musculus [9]): 121 s; Activity (Mus musculus [10]): 17.3 s; Activity (Mus musculus [18]): 75.9 s; Activity (Mus musculus [19]): 21.6 s |
| CC(=O)N1CCN2C(=O)c3ccccc3C2C1 (stereo not given) | – | – | Non-toxic | Non-toxic | inactive | – |
| CC(=O)N[C@H]1CC[C@H](NC(=O)c2ccccc2)CC1 | – | – | Non-toxic | Non-toxic | inactive | – |
| CC(C)S(=O)(=O)N(C)c1ccc(NC(=O)c2ccccc2)cc1 | – | 0.01 mg/kg | Non-toxic | Non-toxic | – | Activity (Mus musculus [12]): 66.7 s; Activity (Mus musculus [13]): 20.6 s |
| CC(=O)Nc1ccc(NS(=O)(=O)c2ccc(F)cc2)cc1 | – | – | Non-toxic | Non-toxic | inactive | – |
